Compound activity deposited in PubChem BioAssay by several laboratories.
PMI act satM6P: increases human PMI activity with near-saturating mannose 6-phosphate; P34949; coupled PMI enzyme assay, resazurin fluorescence, 20 min; active compounds read high; 1 = untreated enzyme, 0 = substrate-free blank; activation factor at 20 µM; 190,000 compounds, 0.34% hits; AID 1216;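 active means activation factor of 2 or more at 20 µM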
Target sequence (P34949 whole entry, looked up): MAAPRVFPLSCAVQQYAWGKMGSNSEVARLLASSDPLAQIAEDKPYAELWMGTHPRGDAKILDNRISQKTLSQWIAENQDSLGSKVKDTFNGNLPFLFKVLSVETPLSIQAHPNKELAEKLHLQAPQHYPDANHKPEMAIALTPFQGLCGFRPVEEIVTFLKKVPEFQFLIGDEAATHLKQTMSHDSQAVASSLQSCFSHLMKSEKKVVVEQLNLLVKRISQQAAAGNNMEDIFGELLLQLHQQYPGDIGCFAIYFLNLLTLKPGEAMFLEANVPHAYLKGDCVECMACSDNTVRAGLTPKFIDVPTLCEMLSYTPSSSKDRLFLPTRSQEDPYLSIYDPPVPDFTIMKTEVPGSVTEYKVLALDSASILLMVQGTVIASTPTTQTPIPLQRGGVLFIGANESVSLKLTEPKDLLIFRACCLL
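Material: human phosphomannose isomerase with PGI, G6PDH, diaphorase coupling enzymes; amount: PMI at 15 ng/mL final; also added: Mannose-6-phosphate 1.0 mM (near-saturating) plus 0.22 mM NADP+; incubation: enzyme reaction with compound 20 min at room temperature; signal: resorufin fluorescence (Ex 544/Em 590 nm) from resazurin via diaphorase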
m-calpain inh: calpain II (pig) inhibition; 220,000 compounds, 0.37% hits; inhibition, % at 16 µM; purified calpain II, fluorogenic peptide substrate, 30 min;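 active means inhibition above about 50%, limit read from the data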
Rad51 HR inh: Rad51 (human) homologous recombination inhibition. Q06609. hRad51 DNA strand exchange, fluorescence dequenching. inhibition, % at 10 µM. 200,000 compounds, 0.085% hits. AID 1385;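 active means inhibition above 40% at the single screening dose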;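 further: 0% = DMSO control wells and 100% = blanks with heterologous ssDNA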
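material = hRad51 filaments on single-stranded DNA | reagent = Donor/quencher-labelled 47-bp dsDNA substrate | compound = 10 µM final, single point | schedule = strand-exchange reaction 15 min at room temperature | measured by = fluorescein emission 520 nm, excitation 485 nm | read-out basis = % inhibition versus plate control and blank means | benchmarks = plate controls and plate blanks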
PMI activator: phosphomannose isomerase (human) activation; activation factor at 20 µM; 190,000 compounds, 0.005% hits; AID 1214; purified human PMI, coupled resazurin fluorescence, 20 min; active compounds read high; 1 = vehicle control, 0 substrate-free wells;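 active means activation factor of 2 or more at 20 µM, relative to plate controls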
Lmaj promast: inhibitors of Leishmania major promastigote growth; Leishmania major promastigotes, resazurin fluorescence viability; inhibition, % at 10 µM; 200,000 compounds, 9% hits; AID 1063; in the data active means inhibition above about 50%;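 further: promastigotes grown with compound for 44 hours at 28 °C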
WT yeast gro inh: growth inhibition of WT yeast, mitochondrial fusion screen | mitochondrial fusion phenotypic screen, WT strain | inhibition, % at 10 µM | 190,000 compounds, 2.1% hits | AID 1362; in the data active means inhibition above about 58%; tested in S. cerevisiae
An asterisk follows results filed as active; . = no result shown. Most compounds without a hit are left out; they make up all but 9.8% or so of the library.

SMILES	PMI act satM6P	m-calpain inh	Rad51 HR inh	PMI activator	Lmaj promast	WT yeast gro inh
CCn1c(CNC(=O)c2ccco2)nnc1SCC(=O)Nc1cc(C(F)(F)F)ccc1Cl	0.9	-20	-6	0.9	-8	70*
Cc1ccc(NC(=O)Cc2nc(CSc3nnc(-c4ccc5c(c4)OCO5)o3)cs2)cc1	1	-125	0	1	87*	16
O=C(Nc1ncccn1)c1cc(-c2cccc(Br)c2)nc2ccccc12	0.8	-21	4	0.8	83*	34
O=C(CCN1CCN(Cc2ccccc2)CC1)Nc1cccc(Cl)c1	1.1	-19	-1	1.1	89*	-3
Cc1ccc(Nc2nc(N)c(C#N)c(CC#N)c2C#N)cc1	0.7	18	4	1	5	13
CC(=O)Oc1ccc2c(=O)c(-c3nc4ccccc4s3)coc2c1	1	32	6	1	-5	23
COc1ccc(CCN2C(=NC(=O)CC(C)C)SC3CS(=O)(=O)CC32)cc1OC (stereo not drawn)	.	-3	.	.	.	.
Cc1ccc(C(=O)OCC(=O)c2c[nH]c3ccccc23)cc1NC(=O)c1ccco1	0.9	-96	.	0.8	69*	-4
CCc1ccc(-c2nc(CS(=O)CC(=O)O)c(C)o2)cc1 (stereo not drawn)	.	-22	.	.	.	.
C/C(CC1CC(C)OC1=O)=N\NC(N)=S (stereo not drawn)	0.9	23	-6	0.8	-8	-3
COCC(C)NC(=O)COc1ccc(Cl)cc1Cl (stereo not drawn)	1	-6	7	0.9	-3	-6
COC(=O)c1ccccc1NC(=O)COC(=O)C1CCCCC1	.	17	-13	.	.	.
O=C(CN1CCN(S(=O)(=O)c2ccc(Br)cc2)CC1)N/N=C/c1ccncc1	.	10	-1	.	.	.
CCCc1cc2c(=O)c(-c3nc4ccccc4s3)c(COCC(=O)O)oc2cc1O	0.9	-96	-15	0.9	-6	-1
S=c1[nH]nc(CSCc2ccccc2Cl)n1C1CCCCC1	0.9	65*	4	0.8	24	74*
CCCC(=O)Nc1sc2c(c1C(=O)OCC)CC(C)(C)OC2	.	-14	1	.	25	-3
COC(=O)/C(=C\c1ccc(O)cc1)c1nc2ccccc2[nH]1	1.1	-3	3	1.2	34	-6
COc1cccc(CN(C)C(=O)c2cccc(OC3CCN(C4CCCC4)CC3)c2)c1	1	-14	-8	0.9	63*	3
C/C(=N\NC(=S)Nc1cccc(C)c1)c1cc2ccccc2o1	1.1	34	.	0.9	90*	44
O=C(NNC(=O)C1CCCO1)c1ccc(F)cc1 (stereo not drawn)	1	-2	-3	0.9	-3	-8
CCOC(=O)c1ccc(NC(=O)Nc2cc(C)cc(C)n2)cc1	1	-16	16	1	-3	7
Cc1ccc(Cn2c(CN3CCN(C(=O)c4ccco4)CC3)nc3c2c(=O)n(C)c(=O)n3C)cc1	1	-22	.	0.9	78*	-1
COc1cc(/C=C2/SC(=O)N(Cc3ccccc3)C2=O)ccc1OCc1ccncc1	1	-108	-2	1	92*	-3
CCN1CCN(Cc2ccc(OCc3ccccc3)cc2)CC1	1	-16	2	0.9	92*	8
COc1cc(C(Nc2ccccn2)c2ccc3ccc(C)nc3c2O)cc(OC)c1O (stereo not drawn)	0.4	-24	-3	0.6	94*	.
SMILES	PMI act satM6P	m-calpain inh	Rad51 HR inh	PMI activator	Lmaj promast	WT yeast gro inh
Nc1ccccc1NC1CCCCC1	0.3	25	-29	0.4	54*	32
N#Cc1ccccc1NC(=O)CSc1ccc([N+](=O)[O-])cn1	2.6*	-4	2	1.8	0	-9
COc1ccc(S(=O)(=O)N2CCCCC2)cc1NC(=O)CSc1ncnc2ccccc12	0.9	-45	-14	0.8	4	12
CCOc1ccc2oc(C(=O)NC(C)(C)CC)c(C)c2c1	1	-50	-5	1	-3	-18
CN(Cc1ccccc1)CC(O)COc1ccc(CNCc2ccc(Cl)s2)cc1 (stereo not drawn)	1	9	18	0.9	98*	23
COc1ccc(NC(=S)Nc2ccccc2SC)c(OC)c1	0.8	10	.	0.9	7	3
